Activity calls are given as the source filed them. The calls are words filed in the database; no cut-off is given here.
Columns and labels:
Cannabinoid receptor 2 [1] = target: T1, Cannabinoid receptor 2 (Homo sapiens, UniProt P34972); assay: Displacement of [3H]CP55,940 from human CB2 receptor expressed in CHO cells membrane assessed as residual activity at 0.1 uM by scintillation counting analysis relative to control; assay type: cell membranes
In short: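 Membranes (2.5 µg) from CHO cells stably expressing human CB2, in 50 mM Tris-HCl, 5 mM MgCl2, 1 mM CaCl2, 2 mg/mL BSA, pH 7.4. Incubated 30 min at 37 °C with 0.8 nM [3H]CP55,940 and 0.1 µM compound (final). Nonspecific binding with 1 µM unlabelled CP55,940. Filtered on PEI-soaked GF/B filters, scintillation counted. Quintuplicate, ≥3 experiments.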

Cannabinoid receptor 2 [2] = target: T1, Cannabinoid receptor 2; assay: Agonist activity at human recombinant Cannabinoid receptor 2 by GTPgammaS binding assay; assay type: functional
In short: (§1)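 [35S]GTPγS filtration assay. Membranes (5 µg CB2 or 10 µg/well CB1), permeabilized with equal mass of saponin, preincubated 20 min at room temperature with compound (0-100 μM) in 20 mM HEPES, 100 mM NaCl, 10 mM MgCl2, 10 µM GDP, pH 7.4. Then 0.3 nM [35S]GTPγS for 30 min at 37 °C. Quintuplicate, ≥3 experiments. pEC50 from non-linear fit.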

Cannabinoid receptor 1 = Cannabinoid receptor 1 (Homo sapiens, UniProt P21554); assay: Agonist activity at human recombinant Cannabinoid receptor 1 by GTPgammaS binding assay; assay type: functional; in short: as §1
Cannabinoid receptor 1, sequence (P21554 whole entry): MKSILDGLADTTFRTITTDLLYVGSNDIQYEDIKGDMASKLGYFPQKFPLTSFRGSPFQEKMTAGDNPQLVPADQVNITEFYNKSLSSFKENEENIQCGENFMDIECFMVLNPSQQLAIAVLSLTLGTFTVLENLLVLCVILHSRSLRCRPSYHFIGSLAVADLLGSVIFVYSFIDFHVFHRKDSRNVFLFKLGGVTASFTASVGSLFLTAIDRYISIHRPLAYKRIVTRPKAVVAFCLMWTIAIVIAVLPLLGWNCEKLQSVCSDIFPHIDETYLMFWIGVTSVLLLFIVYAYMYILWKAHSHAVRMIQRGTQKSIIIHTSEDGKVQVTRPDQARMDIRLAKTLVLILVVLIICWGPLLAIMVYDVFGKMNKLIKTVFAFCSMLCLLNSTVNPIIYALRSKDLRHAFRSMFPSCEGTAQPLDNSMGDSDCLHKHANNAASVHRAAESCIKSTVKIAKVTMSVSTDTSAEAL

Cannabinoid receptor 2 [3] = target: T1, Cannabinoid receptor 2; assay: Agonist activity at human Cannabinoid receptor 2 in BT-549 cells assessed as downregulation in ERK1/2 phosphorylation level at 10 uM and observed within 5 min by Western blot analysis relative to control; assay type: functional, cell-based
In short: (§2)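 BT549 cells, untransfected or transfected with scramble oligo or CNR2 siRNA, incubated at 37°C with or without 10 μM compound for the indicated periods. Phospho-ERK1/2 measured by Western blot on whole lysates (20-40 µg/lane, SDS-PAGE, PVDF, enhanced chemiluminescence). Values compared with relative vehicle-treated cells.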

Cannabinoid receptor 2 [4] = target: T1, Cannabinoid receptor 2; assay: Agonist activity at human Cannabinoid receptor 2 in BT-549 cells assessed as downregulation in ERK1/2 phosphorylation level at 10 uM by westernblot analysis; assay type: functional, cell-based; conditions: filed as agonist, time 5-60 min, TDE = time-dependent effect; in short: as §2
MCF-10A = assay: Cytotoxicity activity against human MCF-10A cells assessed as change in cell proliferation by MTT assay; assay type: toxicity, cell-based
In short: (§3)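 Cells seeded at 1.5 x 10^4/well and incubated overnight; sub-confluent cells treated at 37 °C for 24, 48 or 72 h. MTT added (final 1 mg/mL), 3 h at 37°C in the dark, formazan dissolved in DMSO, read at 590 nm. Expressed as % of vehicle; mean ± SEM of three experiments, each at least in quintuplicate.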

BT-549 [5] = assay: Antiproliferative activity against human BT-549 cells assessed as inhibition in cell proliferation incubated after 72 hrs by MTT assay; assay type: functional, cell-based; conditions: dose 0.1-10 µM; in short: as §3
HCC1954 = assay: Antiproliferative activity against human HER2-positive HCC1954 cells assessed as change in cell proliferation by MTT assay; assay type: functional, cell-based; in short: as §3
Cannabinoid receptor 2 [6] = target: T1, Cannabinoid receptor 2; assay: Agonist activity at human Cannabinoid receptor 2 in BT-549 cells transfected with CNR2 siRNA assessed as downregulation in ERK1/2 phosphorylation level at 10 uM and observed after 5 mins by Western blot analysis relative to control; assay type: functional, cell-based; in short: as §2
BT-549 [7] = assay: Inhibition of colony formation in human BT-549 cells assessed as decrease in number of colonies at 10 uM incubated for 14 days by inverted phase contrast microscope relative to control; assay type: functional; parameters: scale not given: the % may be the effect or the level left; conditions: time 14 day
In short: (§4)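 BT549 seeded at 1 x 10^3 cells/well and grown at 37 °C for at least 14 days with vehicle or compound. Colonies fixed and stained with 6% glutaraldehyde/0.5% crystal violet for 30 min, then counted by inverted phase-contrast microscopy (10x). Expressed as % of vehicle. Three independent experiments, each at least in triplicate.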

MDA-MB-231 = assay: Antiproliferative activity against human triple negative MDA-MB-231 cells assessed as change in cell proliferation by MTT assay; assay type: functional, cell-based; in short: as §3
BT-549 [8] = assay: Antiinflammatory activity in human BT-549 cells transfected with CNR2 siRNA assessed as decrease in TNF-alpha level at 10 uM incubated for 48 hrs by ELISA method; assay type: functional, cell-based
In short: (§5)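 BT549 cells seeded at 1.5 x 10^4 cells/well, transfected with 50 nM CNR2 siRNA or scramble oligo, then treated with vehicle or 10 μM compound at 37 °C for 48 h. TNF-α and IL-6 in supernatant measured by ELISA at 450 nm. Expressed as % of vehicle; mean ± SEM of three experiments in triplicate.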

BT-549 [9] = assay: Antiproliferative activity against human BT-549 cells assessed as inhibition in cell proliferation at 1 to 10 uM incubated after 24 hrs by MTT assay; assay type: functional, cell-based; conditions: dose 1-10 µM; in short: as §3
BT-549 [10] = assay: Antiinflammatory activity in human BT-549 cells assessed as decrease in IL-6 level at 10 uM incubated for 48 hrs by ELISA method relative to control; assay type: functional; parameters: scale not given: the % may be the effect or the level left
In short: (§6)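 BT549 cells seeded at 1.5 x 10^4/well and treated after 24 h with vehicle or compound at 37 °C for 48 h. TNF-α and IL-6 in supernatant measured by ELISA at 450 nm against a recombinant cytokine standard curve (0-1000 pg/mL). Expressed as % of vehicle. Three independent experiments, each in triplicate.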

BT-549 [11] = assay: Antiinflammatory activity in human BT-549 cells transfected with CNR2 siRNA assessed as decrease in IL-6 level at 10 uM incubated for 48 hrs by ELISA method; assay type: functional, cell-based; in short: as §5
Cannabinoid receptor 2 [12] = target: T1, Cannabinoid receptor 2; assay: Agonist activity at human Cannabinoid receptor 2 in BT-549 cells assessed as change in ERK1/2 phosphorylation level at 10 uM and observed after 10 min by westernblot analysis; assay type: functional, cell-based; in short: as §2
BT-549 [13] = assay: Antiinflammatory activity in human BT-549 cells assessed as decrease in TNF-alpha level at 10 uM incubated for 48 hrs by ELISA method relative to control; assay type: functional; parameters: scale not given: the % may be the effect or the level left; in short: as §6
BT-549 [14] = assay: Antiproliferative activity against human BT-549 cells transfected with CNR2 siRNA assessed as inhibition of cell proliferation at 10 uM incubated after 24 hrs by MTT assay; assay type: functional, cell-based
In short: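 BT549 cells transfected with 50 nM CNR2 siRNA or scramble control by lipofection. After 24 h, treated with vehicle or 10 µM compound for a further 24 h. Viability by MTT (1 mg/mL, 3 h, 37°C, 590 nm).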

BT-549 [15] = assay: Inhibition of colony formation in human BT-549 cells assessed as decrease in number of colonies at 0.1 uM incubated for 14 days by inverted phase contrast microscope relative to control; assay type: functional, cell-based; conditions: time 14.0 day; in short: as §4
Cannabinoid receptor 2 [16] = target: T1, Cannabinoid receptor 2; assay: Agonist activity at human recombinant Cannabinoid receptor 2 assessed as stimulation of GTPgammaS binding at 1 uM by GTPgammaS binding assay relative to control; assay type: functional
In short: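 CB2 membranes (ChemiSCREEN) at 5 µg, permeabilised with an equal mass of saponin. Pre-incubated with ligand for 20 min at RT in 20 mM HEPES, 100 mM NaCl, 10 mM MgCl2, pH 7.4, with 10 µM GDP. Then 0.3 nM [35S]GTPγS for 30 min at 37 °C. Stopped with ice-cold phosphate buffer, filtered on PEI-soaked GF/B, scintillation counted. Quintuplicates, ≥3 experiments.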

BT-549 [17] = assay: Antiproliferative activity against human BT-549 cells transfected with CNR2 siRNA assessed as inhibition of cell proliferation at 0.1 uM incubated after 24 hrs by MTT assay; assay type: functional, cell-based
In short: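 BT549 transfected with 50 nM CNR2 siRNA or scramble oligo (Lipofectamine RNAiMAX). After 24 h, treated for a further 24 h. Viability by MTT: 1 mg/mL final for 3 h at 37 °C, formazan dissolved in DMSO, absorbance read at 590 nm.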

BT-549 [18] = assay: Antiproliferative activity against human BT-549 cells assessed as decrease in cell proliferation at 0.1 uM by MTT assay; assay type: functional, cell-based
In short: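 BT549 in RPMI-1640 with 10% FBS and insulin, seeded at 1.5 x 10^4/well overnight. Sub-confluent cells treated at 37 °C. MTT added at 1 mg/mL final for 3 h at 37 °C in the dark, formazan dissolved in DMSO, absorbance read at 590 nm. Expressed as % of vehicle.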

T1 sequence (P34972 whole entry): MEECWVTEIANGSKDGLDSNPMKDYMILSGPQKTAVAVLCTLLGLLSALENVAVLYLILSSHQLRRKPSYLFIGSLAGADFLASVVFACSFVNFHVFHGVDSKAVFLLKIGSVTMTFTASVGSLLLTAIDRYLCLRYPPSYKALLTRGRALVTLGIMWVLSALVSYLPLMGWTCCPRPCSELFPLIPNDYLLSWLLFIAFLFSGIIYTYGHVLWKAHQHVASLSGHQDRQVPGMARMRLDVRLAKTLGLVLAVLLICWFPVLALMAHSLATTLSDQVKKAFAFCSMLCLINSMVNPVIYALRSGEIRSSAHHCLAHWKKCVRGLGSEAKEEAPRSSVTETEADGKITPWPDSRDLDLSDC

Row | SMILES | Activity (Cannabinoid receptor 2 [1]) [%] | EC50 (Cannabinoid receptor 1; read-out: pEC50 (converted)) [nM] | EC50 (Cannabinoid receptor 2 [2]; read-out: pEC50 (converted)) [nM] | also measured
1 | N#Cc1ccc(CN2C(=O)c3ccc(OCc4ccc(OC(F)(F)F)cc4)cc3OC23CCCCC3)cc1 | < 80 |  |  | pEC50 (Cannabinoid receptor 2 [2]): inactive
2 | O=C1c2ccc(OS(=O)(=O)c3ccc(-c4ccc(Cl)cc4)cc3)cc2OC2(CCCCC2)N1Cc1ccccc1 | < 80 |  |  | 
3 | CN1C(=O)c2ccc(OS(=O)(=O)c3ccc(Oc4ccccc4)cc3)cc2OC1(C)C | < 80 |  |  | 
4 | O=C1c2ccc(OS(=O)(=O)c3cccc([N+](=O)[O-])c3)cc2OC2(CCOCC2)N1Cc1ccccc1 | < 80 | > 10000 | 204 | 
5 | O=C1c2ccc(OS(=O)(=O)c3cccs3)cc2OC2(CCCCC2)N1Cc1ccccc1 | < 80 | > 10000 |  | Activity (Cannabinoid receptor 2 [3]): 30%; Activity (Cannabinoid receptor 2 [4]): Tde; Activity (MCF-10A): Non-Toxic; inhibition (BT-549 [5]): Dose-Dependent Effect; EC50 (Cannabinoid receptor 1; read-out: EC50): > 10000 nM; Activity (HCC1954): Active; Activity (Cannabinoid receptor 2 [6]): inactive; Activity (BT-549 [7]): 75.4%; Activity (MDA-MB-231): Active; Activity (BT-549 [8]): inactive; inhibition (BT-549 [9]): Active; Activity (BT-549 [10]): <=70%; Activity (BT-549 [11]): inactive; Activity (Cannabinoid receptor 2 [12]): inactive; Activity (BT-549 [13]): <=50%; Activity (BT-549 [14]): inactive; EC50 (Cannabinoid receptor 2 [2]; read-out: EC50): 110 nM
6 | CC(C)(C)C(=O)COc1ccc2c(c1)OC(C)(C)N(Cc1ccccc1)C2=O | < 80 |  |  | pEC50 (Cannabinoid receptor 2 [2]): inactive
7 | CC1(C)NC(=O)c2ccc(OS(=O)(=O)c3cccc4ccccc34)cc2O1 | < 80 |  |  | 
8 | Cn1ccc(S(=O)(=O)Oc2ccc3c(c2)OC2(CCCCC2)N(Cc2ccc(C#N)cc2)C3=O)n1 | < 80 | > 10000 | 372 | 
9 | CN1C(=O)c2ccc(OS(=O)(=O)c3cccc4ccccc34)cc2OC1(C)C | < 80 | 7240 | 2950 | 
10 | Cn1cnc(S(=O)(=O)Oc2ccc3c(c2)OC2(CCCCC2)N(Cc2ccccc2)C3=O)c1 | < 80 | > 10000 | 1000 | 
11 | O=C1c2ccc(OS(=O)(=O)Cc3ccccc3)cc2OC2(CCCCC2)N1Cc1ccccc1 | < 80 | > 10000 | 759 | 
12 | COc1ccc(S(=O)(=O)Oc2ccc3c(c2)OC2(CCCCC2)N(Cc2ccccc2)C3=O)cc1 | < 80 | > 10000 | 1480 | 
13 | O=C1NC2(CCCCC2)Oc2cc(OS(=O)(=O)c3ccccc3[N+](=O)[O-])ccc21 | < 80 | > 10000 | 2140 | 
14 | COc1cccc(S(=O)(=O)Oc2ccc3c(c2)OC2(CCCCC2)N(Cc2ccccc2)C3=O)c1 | < 80 | > 10000 | 417 | 
15 | N#Cc1ccc(S(=O)(=O)Oc2ccc3c(c2)OC2(CCCCC2)N(Cc2ccccc2)C3=O)cc1 | < 80 | > 10000 | 288 | 
16 | Cc1ccc(S(=O)(=O)Oc2ccc3c(c2)OC(C)(C)N(Cc2ccc(F)cc2)C3=O)cc1 | < 80 | > 10000 | 195 | 
17 | COc1cccc(S(=O)(=O)Oc2ccc3c(c2)OC2(CCCCC2)N(CCCCC#N)C3=O)c1 | < 80 | > 10000 | 776 | 
18 | O=C1c2ccc(OS(=O)(=O)c3ccc4c(c3)OCCO4)cc2OC2(CCOCC2)N1Cc1ccccc1 | < 80 |  |  | 
19 | COc1cccc(COc2ccc3c(c2)OC(C)(C)N(Cc2ccc(C(C)C)cc2)C3=O)c1 | < 80 |  |  | pEC50 (Cannabinoid receptor 2 [2]): inactive
20 | CN(C)C(=O)CN1C(=O)c2ccc(OS(=O)(=O)c3ccc(Br)cc3)cc2OC1(C)C | < 80 |  |  | 
21 | CC1(C)Oc2cc(OCc3ccc(OC(F)(F)F)cc3)ccc2C(=O)N1Cc1ccc(F)cc1 | < 80 |  |  | pEC50 (Cannabinoid receptor 2 [2]): inactive
22 | O=C1c2ccc(OS(=O)(=O)c3ccc([N+](=O)[O-])cc3)cc2OC2(CCOCC2)N1Cc1ccccc1 | < 80 |  |  | 
23 | CCCn1c(C)c(C(=O)c2cccc3ccccc23)c2ccccc21 |  |  |  | inhibition (BT-549 [15]): Active; Activity (Cannabinoid receptor 2 [16]): 233%; Activity (BT-549 [17]): inactive; Activity (BT-549 [18]): Active
24 | COc1cccc(S(=O)(=O)Oc2ccc3c(c2)OC2(CCCCC2)N(Cc2ccc(C(C)C)cc2)C3=O)c1 | < 80 |  |  | 
25 | COc1cccc(COc2ccc3c(c2)OC(C)(C)N(Cc2ccc(F)cc2)C3=O)c1 | < 80 |  |  | pEC50 (Cannabinoid receptor 2 [2]): inactive
26 | N#Cc1cccc(S(=O)(=O)Oc2ccc3c(c2)OC2(CCCCC2)N(Cc2ccccc2)C3=O)c1 | < 80 | > 10000 | 355 | 
